Assay results reported in publication PMC3171605 (Bioorganic & medicinal chemistry letters, 2011).

molecular target: T1, CB1 (Homo sapiens, UniProt P21554); test: not given; format: cell-based; details: not given
T1 sequence (P21554 whole entry, species assumed): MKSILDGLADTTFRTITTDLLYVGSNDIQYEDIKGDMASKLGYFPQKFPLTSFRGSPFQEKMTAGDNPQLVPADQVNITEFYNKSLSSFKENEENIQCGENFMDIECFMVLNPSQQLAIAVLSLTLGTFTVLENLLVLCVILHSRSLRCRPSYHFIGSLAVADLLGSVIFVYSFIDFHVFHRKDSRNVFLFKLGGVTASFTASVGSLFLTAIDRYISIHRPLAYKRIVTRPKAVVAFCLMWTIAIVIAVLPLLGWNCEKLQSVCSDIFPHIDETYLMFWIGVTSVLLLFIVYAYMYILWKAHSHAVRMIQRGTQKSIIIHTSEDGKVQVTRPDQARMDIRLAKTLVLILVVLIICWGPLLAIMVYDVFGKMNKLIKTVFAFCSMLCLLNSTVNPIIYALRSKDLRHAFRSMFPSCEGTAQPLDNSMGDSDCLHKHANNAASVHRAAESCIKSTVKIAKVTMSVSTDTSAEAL

Structure (SMILES)	Kb [µM]
Cc1c(C(=O)Nc2ccncc2)nn(-c2ccc(Cl)cc2Cl)c1-c1ccc(Cl)cc1 [Compound 5]	0.117
Cc1c(C(=O)Nc2cc[n+](C)cc2)nn(-c2ccc(Cl)cc2Cl)c1-c1ccc(Cl)cc1 [Compound 6]	> 10
Cc1c(C(=O)Nc2cc[n+]([O-])cc2)nn(-c2ccc(Cl)cc2Cl)c1-c1ccc(Cl)cc1 [Compound 7]	1.39
Cc1ccc(NC(=O)c2nn(-c3ccc(Cl)cc3Cl)c(-c3ccc(Cl)cc3)c2C)cn1 [Compound 8]	0.384
Cc1c(C(=O)Nc2ccc(C)[n+](C)c2)nn(-c2ccc(Cl)cc2Cl)c1-c1ccc(Cl)cc1 [Compound 9]	8.41
Cc1c(C(=O)Nc2ccc(C)[n+]([O-])c2)nn(-c2ccc(Cl)cc2Cl)c1-c1ccc(Cl)cc1 [Compound 10]	1.2
Cc1ccc(NC(=O)c2nn(-c3ccc(Cl)cc3Cl)c(-c3ccc(Cl)cc3)c2C)nc1 [Compound 11]	0.98
Cc1ccc(NC(=O)c2nn(-c3ccc(Cl)cc3Cl)c(-c3ccc(Cl)cc3)c2C)[n+](C)c1 [Compound 12]	8.59
Cc1ccc(NC(=O)c2nn(-c3ccc(Cl)cc3Cl)c(-c3ccc(Cl)cc3)c2C)[n+]([O-])c1 [Compound 13]	4.58

The next lines start with the values.

Kb [µM]	Structure (SMILES)
9.43	Cc1c(C(=O)N[C@H]2CC[C@H](NS(N)(=O)=O)CC2)nn(-c2ccc(Cl)cc2Cl)c1-c1ccc(Cl)cc1 [Compound 18]
3.76	Cc1c(C(=O)NCC2CCC(CN)CC2)nn(-c2ccc(Cl)cc2Cl)c1-c1ccc(Cl)cc1 (stereo not shown) [Compound 19]

molecular target: T1, CB1; test: Radioligand displacement of [3H]1; format: binding; details: not given

Ki [µM]	Structure (SMILES)
~0.01	Cc1c(C(=O)NCC2CCC(CNS(C)(=O)=O)CC2)nn(-c2ccc(Cl)cc2Cl)c1-c1ccc(Cl)cc1 (stereo not shown) [Compound 20]

tested on: MDCK-mdr1 cells; test: MDCK-mdr1 transport assay; format: in vitro ADME, Canine; details: 3.16 µM apical, 1 hr at 37°C
Procedure, shortened: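 MDCK-mdr1 cells grown on permeable filter inserts for 4 days to confluence. Test compound applied apically at 3.16 µM, incubated 1 hr at 37°C, alongside two reference CB1 antagonists as controls. Apical and basolateral samples dried under nitrogen and quantified by LC-MS/MS (MRM) using a 0.1% formic acid water/methanol gradient at 0.5 mL/min. Read-out is the percentage transported across the monolayer.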

transport from apical to basal side of the membrane	Structure (SMILES)
less than 1%	Cc1c(C(=O)NC[C@H]2CC[C@@H](CNS(C)(=O)=O)CC2)nn(-c2ccc(Cl)cc2Cl)c1-c1ccc(Cl)cc1 [Compound 22]
less than 1%	Cc1c(C(=O)NC[C@H]2CC[C@@H](CNS(N)(=O)=O)CC2)nn(-c2ccc(Cl)cc2Cl)c1-c1ccc(Cl)cc1 [Compound 23]
~ 90%	CCNC1(C(N)=O)CCN(c2ncnc3c2nc(-c2ccccc2Cl)n3-c2ccc(Cl)cc2)CC1 [otenabant, reference compound]
~ 15%	Cc1c(C(=O)NN2CCCCC2)nn(-c2ccc(Cl)cc2Cl)c1-c1ccc(Cl)cc1 [rimonabant, reference compound]
